Laboratory results published in ChEMBL document CHEMBL1156834, “Syntheses and biological activities of KRN7000 analogues having aromatic residues in the acyl and backbone chains with varying stereochemistry” (Bioorg Med Chem Lett, 2010).
The source made the active and inactive calls. The rule behind the calls is not given here.

Columns and labels:
Type in all cases: cell-based
[1] = target: T1, Antigen-presenting glycoprotein CD1d (Homo sapiens) (UniProt P15813); assay: Induction of CD1D-mediated IFN-gamma production in human iNKT cells expressing CD4 at 25 to 400 nM after 18 hrs by ELISA
T1 sequence (whole entry): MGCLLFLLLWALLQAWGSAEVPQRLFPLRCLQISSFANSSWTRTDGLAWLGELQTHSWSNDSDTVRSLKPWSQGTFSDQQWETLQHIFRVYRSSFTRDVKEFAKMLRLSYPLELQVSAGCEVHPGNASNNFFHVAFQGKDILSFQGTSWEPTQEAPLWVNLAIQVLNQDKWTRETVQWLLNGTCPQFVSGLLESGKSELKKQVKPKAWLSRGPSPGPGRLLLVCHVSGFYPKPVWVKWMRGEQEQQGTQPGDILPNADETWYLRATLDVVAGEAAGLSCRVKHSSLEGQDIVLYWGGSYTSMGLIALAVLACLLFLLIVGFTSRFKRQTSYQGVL
How it was run: (§1)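 CD4⁺ human iNKT clone HDD11 with CD1d-transfected HeLa cells as APC, in RPMI-1640 plus 10% FBS. 2.5 × 10⁴ HeLa cells were pulsed with glycolipid for 18 h at 37 °C, washed, then given fresh glycolipid-free medium with 2.5 × 10⁴ iNKT cells. Supernatants were taken after a further 18 h at 37 °C, and cytokine was measured by capture ELISA.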

[2] = target: T1, Antigen-presenting glycoprotein CD1d (Homo sapiens); assay: Induction of CD1D-mediated IL-13 production in human iNKT cells expressing CD4 at 25 to 400 nM after 18 hrs by ELISA; how it was run: as §1
[3] = target: T1, Antigen-presenting glycoprotein CD1d (Homo sapiens); assay: Induction of CD1D-mediated IL-4 production in human iNKT cells expressing CD4 at 25 to 400 nM after 18 hrs by ELISA; how it was run: as §1
[4] = target: T1, Antigen-presenting glycoprotein CD1d (Homo sapiens); assay: Induction of CD1D-mediated IL-13 production in human iNKT cells expressing CD4 at 400 nM after 18 hrs by ELISA; how it was run: as §1
[5] = target: T1, Antigen-presenting glycoprotein CD1d (Homo sapiens); assay: Induction of CD1D-mediated IL-4 production in human iNKT cells expressing CD4 at 25 nM after 18 hrs by ELISA; how it was run: as §1
[6] = target: T1, Antigen-presenting glycoprotein CD1d (Homo sapiens); assay: Induction of CD1D-mediated IFN-gamma production in human iNKT cells expressing CD4 at 25 nM after 18 hrs by ELISA; how it was run: as §1
[7] = target: T1, Antigen-presenting glycoprotein CD1d (Homo sapiens); assay: Induction of CD1D-mediated IL-13 production in human iNKT cells expressing CD4 at 25 nM after 18 hrs by ELISA; how it was run: as §1

Activity [1] | Activity [2] | Activity [3] | Activity [4] | Activity [5] | Activity [6] | Activity [7] | Structure (SMILES)
Active | Active | Active | Active | – | – | – | CCCCCCCCCCCCCCCC[C@H](CO[C@H]1O[C@H](CO)[C@H](O)[C@H](O)[C@H]1O)NC(=O)CCCCCCCCCc1ccccc1
– | – | – | Active | – | – | – | CCCCCCCCCCCCCCCCCCCCCCCCCC(=O)N[C@@H](CO[C@H]1O[C@H](CO)[C@H](O)[C@H](O)[C@H]1O)[C@H](O)[C@H](O)CCCCCCCCCCCCCC
Active | Active | Active | Active | – | – | – | CCCCCCCCCCCCCCCCCCCCCCCCCC(=O)N[C@@H](CO[C@H]1O[C@H](CO)[C@H](O)[C@H](O)[C@H]1O)[C@H](O)[C@H](O)CCCc1ccccc1
– | – | – | Active | Active | Active | Active | CCCCCCCCCCCCCCCCCCCCCCCCCC(=O)N[C@@H](CO[C@H]1O[C@H](CO)[C@H](O)[C@H](O)[C@H]1O)[C@@H](O)CCCCCCCCCCCCCCC
– | – | – | Active | Active | Active | Active | CCCCCCCCCCCCCCCCCCCCCCCCCC(=O)N[C@@H](CO[C@H]1O[C@H](CO)[C@H](O)[C@H](O)[C@H]1O)[C@H](O)[C@@H](O)CCCc1ccccc1
– | – | – | Active | Active | Active | Active | CCCCCCCCCCCCCC[C@H](O)[C@H](O)[C@H](CO[C@H]1O[C@H](CO)[C@H](O)[C@H](O)[C@H]1O)NC(=O)CCCCCc1ccccc1
– | – | – | Active | Active | Active | Active | CCCCCCCCCCCCCCC[C@H](O)[C@H](CO[C@H]1O[C@H](CO)[C@H](O)[C@H](O)[C@H]1O)NC(=O)CCCCCCCCCc1ccccc1
– | – | – | Active | Active | Active | Active | CCCCCCCCCCCCCCCCCCCCCCCCCC(=O)N[C@H](CCCCCCCCCCCCCCCC)CO[C@H]1O[C@H](CO)[C@H](O)[C@H](O)[C@H]1O
